# Test results: ChEMBL document CHEMBL1153373, “Effect of ring size on conformation and biological activity of cyclic cationic antimicrobial peptides” (J Med Chem, 2009)
# Square brackets hold non-standard residues; d marks the D form. Peptide text beside a SMILES is read from it.
# Key:
# Assay type in all cases: functional
# Escherichia coli = assay: Antimicrobial activity against Escherichia coli after 24 hrs by standard microtiter dilution method
# Klebsiella pneumoniae = assay: Antimicrobial activity against Klebsiella pneumoniae after 24 hrs by standard microtiter dilution method
# Corynebacterium jeikeium = assay: Antimicrobial activity against Corynebacterium jeikeium after 24 hrs by standard microtiter dilution method
# Staphylococcus aureus = assay: Antimicrobial activity against Staphylococcus aureus after 24 hrs by standard microtiter dilution method
# Enterobacter cloacae = assay: Antimicrobial activity against Enterobacter cloacae after 24 hrs by standard microtiter dilution method
# Serratia marcescens = assay: Antimicrobial activity against Serratia marcescens after 24 hrs by standard microtiter dilution method
# Streptococcus pneumoniae = assay: Antimicrobial activity against Streptococcus pneumoniae after 24 hrs by standard microtiter dilution method
# [1] = tested on: Acinetobacter calcoaceticus; assay: Antimicrobial activity against Acinetobacter calcoaceticus after 24 hrs by standard microtiter dilution method
# Enterococcus faecalis = assay: Antimicrobial activity against Enterococcus faecalis after 24 hrs by standard microtiter dilution method
# Streptococcus pyogenes = assay: Antimicrobial activity against Streptococcus pyogenes after 24 hrs by standard microtiter dilution method
# [2] = tested on: Staphylococcus epidermidis; assay: Antimicrobial activity against Staphylococcus epidermidis after 24 hrs by standard microtiter dilution method
# Pseudomonas aeruginosa = assay: Antimicrobial activity against Pseudomonas aeruginosa after 24 hrs by standard microtiter dilution method
# Streptococcus mitis = assay: Antimicrobial activity against Streptococcus mitis after 24 hrs by standard microtiter dilution method
# Candida albicans = assay: Antimicrobial activity against Candida albicans after 24 hrs by standard microtiter dilution method
# Outline: (§1)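 Fungal MICs were determined by standard microtitre dilution, taken as the lowest peptide concentration inhibiting growth after 24 h incubation at 37 °C.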
# [3] = tested on: Stenotrophomonas maltophilia; assay: Antimicrobial activity against Stenotrophomonas maltophilia after 24 hrs by standard microtiter dilution method
# Cryptococcus neoformans = assay: Antimicrobial activity against Cryptococcus neoformans after 24 hrs by standard microtiter dilution method; outline: as §1
MIC (Escherichia coli) [µg/mL],MIC (Klebsiella pneumoniae) [µg/mL],MIC (Corynebacterium jeikeium) [µg/mL],MIC (Staphylococcus aureus) [µg/mL],MIC (Enterobacter cloacae) [µg/mL],MIC (Serratia marcescens) [µg/mL],MIC (Streptococcus pneumoniae) [µg/mL],MIC [1] [µg/mL],MIC (Enterococcus faecalis) [µg/mL],MIC (Streptococcus pyogenes) [µg/mL],MIC [2] [µg/mL],MIC (Pseudomonas aeruginosa) [µg/mL],MIC (Streptococcus mitis) [µg/mL],MIC (Candida albicans) [µg/mL],MIC [3] [µg/mL],MIC (Cryptococcus neoformans) [µg/mL],Structure (SMILES)
64,32,2,16,256,256,2,8,,,,,,,,,CC(C)C[C@@H]1NC(=O)[C@H](CCCCN)NC(=O)[C@H](C(C)C)NC(=O)[C@@H]2CCCN2C(=O)[C@@H](Cc2ccc(O)cc2)NC(=O)[C@H](CC(C)C)NC(=O)[C@H](CCCCN)NC(=O)[C@H](C(C)C)NC(=O)[C@H](CCCCN)NC(=O)[C@@H]2CCCN2C(=O)[C@@H](Cc2ccc(O)cc2)NC1=O
64,,4,4,256,256,0.5,4,4,0.5,4,256,1,32,32,,CC(C)C[C@@H]1NC(=O)[C@H](CCCCN)NC(=O)[C@H](C(C)C)NC(=O)[C@@H]2CCCN2C(=O)[C@@H](Cc2ccc(O)cc2)NC(=O)[C@H](CC(C)C)NC(=O)[C@H](CCCCN)NC(=O)[C@H](C(C)C)NC(=O)[C@H](CCCCN)NC(=O)[C@H](CC(C)C)NC(=O)[C@@H]2CCCN2C(=O)[C@@H](Cc2ccc(O)cc2)NC(=O)[C@H](C(C)C)NC1=O
,,,,128,,0.5,2,8,0.5,2,,,16,16,,CC(C)C[C@@H]1NC(=O)[C@H](CCCCN)NC(=O)[C@H](C(C)C)NC(=O)[C@H](CCCCN)NC(=O)[C@H](CC(C)C)NC(=O)[C@@H]2CCCN2C(=O)[C@@H](Cc2ccc(O)cc2)NC(=O)[C@H](C(C)C)NC(=O)[C@H](CCCCN)NC(=O)[C@H](CCCCN)NC(=O)[C@H](C(C)C)NC(=O)[C@@H]2CCCN2C(=O)[C@@H](Cc2ccc(O)cc2)NC1=O (cyclo(KKV[dY]PLKVKL[dY]PV))
,64,,64,256,256,16,16,64,2,64,,,,128,16,CC(C)C[C@@H]1NC(=O)[C@H](CCCCN)NC(=O)[C@H](C(C)C)NC(=O)[C@@H]2CCCN2C(=O)[C@@H](Cc2ccc(O)cc2)NC(=O)[C@H](CC(C)C)NC(=O)[C@H](CCCCN)NC(=O)[C@H](C(C)C)NC(=O)[C@H](CCCCN)NC(=O)[C@@H]2CCCN2C(=O)[C@@H](Cc2ccc(O)cc2)NC(=O)[C@H](CCCCN)NC1=O (cyclo(KLK[dY]PKVKL[dY]PV))
,256,,256,256,256,256,,256,,256,256,64,256,256,128,CC(C)C[C@@H]1NC(=O)[C@H](CCCCN)NC(=O)[C@H](C(C)C)NC(=O)[C@H](CCCCN)NC(=O)[C@@H]2CCCN2C(=O)[C@@H](Cc2ccc(O)cc2)NC(=O)[C@H](CCCCN)NC(=O)[C@H](CCCCN)NC(=O)[C@H](C(C)C)NC(=O)[C@@H]2CCCN2C(=O)[C@@H](Cc2ccc(O)cc2)NC1=O (cyclo(VKK[dY]PKVKL[dY]P))
,8,8,64,,256,,2,8,,,,8,64,,64,CC(C)C[C@@H]1NC(=O)[C@H](CCCCN)NC(=O)[C@H](C(C)C)NC(=O)[C@@H]2CCCN2C(=O)[C@@H](Cc2ccc(O)cc2)NC(=O)[C@H](CC(C)C)NC(=O)[C@H](CCCCN)NC(=O)[C@H](C(C)C)NC(=O)[C@H](CCCCN)NC(=O)[C@H](CC(C)C)NC(=O)[C@H](CCCCN)NC(=O)[C@@H]2CCCN2C(=O)[C@@H](Cc2ccc(O)cc2)NC(=O)[C@H](CCCCN)NC(=O)[C@H](CCCCN)NC1=O (cyclo(VKLKK[dY]PKLKVKL[dY]P))
